Measurements: ChEMBL document CHEMBL1275350, “First in class, potent, and orally bioavailable NADPH oxidase isoform 4 (Nox4) inhibitors for the treatment of idiopathic pulmonary fibrosis” (J Med Chem, 2010)
pIC50, pKi: −log10 of the molar value.

Legend:
Cytochrome P450 2C9 = Cytochrome P450 2C9 (Homo sapiens, UniProt P11712); assay: Inhibition of human CYP2C9; assay type: ADME
Summary of the method: (§1)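 Recombinant human CYP isoforms with isoform-specific probe substrates and NADPH. Compound at 0.1–25 μM, final DMSO 0.3%. Metabolites measured by mass spectrometry, except CYP1A2, which used a fluorescent metabolite. IC50 derived from the decrease in metabolite formation compared with vehicle control.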

Cytochrome P450 2C19 = Cytochrome P450 2C19 (Homo sapiens, UniProt P33261); assay: Inhibition of human CYP2C19; assay type: ADME; summary of the method: as §1
[1] = Intrinsic clearance in human liver microsomes assessed as per mg of protein at 0.5 uM; assay type: ADME, Microsome
Summary of the method: (§2)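 Phase I stability assay in pooled liver microsomes (human: male and female; rat: male Sprague-Dawley). Microsomes at 0.5 mg/mL final in 0.1 M phosphate pH 7.4. Compound 0.5 μM final, 0.25% DMSO. Preincubated at 37 °C, reaction started with 1 mM NADPH. Sampled at 0, 5, 15, 30 and 45 min, with a 45 min minus-NADPH control. Methanol quench with internal standard, LC/MS-MS, intrinsic clearance calculated.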

[2] = Intrinsic clearance in Sprague-Dawley rat liver microsomes assessed per mg of protein at 0.5 uM; assay type: ADME, Microsome; summary of the method: as §2
[3] = Permeability across human Caco-2 cell membrane at 10 uM after 2 hrs; assay type: ADME, cell-based
Summary of the method: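 Caco-2 monolayers grown 20 days in DMEM, used when TEER >800 Ω·cm2. Dosed at 10 μM final in HBSS pH 6.5 with 1% DMSO, apical-to-basolateral and basolateral-to-apical. Incubated 2 h at 37 °C, both compartments sampled, LC-MS/MS with five-point calibration. Papp = (dQ/dt)/(C0A).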

NADPH oxidase 4 = target: T1, NADPH oxidase 4 (Homo sapiens, UniProt Q9NPH5); assay: Inhibition of human NOX4 overexpressed in T-REx-293 cell membrane assessed as ROS production by cell free assay in presence of NADPH; settings: in the assay text read “T-REx-293 cell membrane” for “human PMN cell membrane”
T1 sequence (Q9NPH5 whole entry): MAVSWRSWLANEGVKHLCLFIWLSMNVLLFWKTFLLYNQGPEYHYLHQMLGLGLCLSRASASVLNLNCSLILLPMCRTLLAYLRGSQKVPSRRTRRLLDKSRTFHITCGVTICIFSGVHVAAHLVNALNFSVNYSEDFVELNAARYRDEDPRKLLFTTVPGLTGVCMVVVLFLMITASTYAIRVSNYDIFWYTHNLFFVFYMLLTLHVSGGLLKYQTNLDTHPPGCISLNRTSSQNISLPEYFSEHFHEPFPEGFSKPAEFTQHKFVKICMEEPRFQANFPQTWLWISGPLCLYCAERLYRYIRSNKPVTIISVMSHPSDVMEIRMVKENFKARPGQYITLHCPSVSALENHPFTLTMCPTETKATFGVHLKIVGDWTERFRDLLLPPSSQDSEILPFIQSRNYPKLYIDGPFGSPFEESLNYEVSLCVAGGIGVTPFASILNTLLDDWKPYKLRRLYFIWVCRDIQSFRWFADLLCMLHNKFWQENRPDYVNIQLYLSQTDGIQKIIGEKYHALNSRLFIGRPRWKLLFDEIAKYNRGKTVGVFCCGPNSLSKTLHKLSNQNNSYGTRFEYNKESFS
Summary of the method: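 hNOX4 T-REx-293 cells induced with tetracycline (1 μg/mL, 24 h), sonicated in sucrose/NaCl/EGTA PBS buffer pH 7.4, membranes taken from a sucrose gradient. NADPH-triggered ROS measured by Amplex Red/HRP in PBS, with compound at 1 nM–100 μM, 20 min at 37 °C. Ki by Cheng-Prusoff from ≥3 triplicate experiments.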

[4] = Volume of distribution at steady state in Sprague-Dawley rat at 1 mg/kg, iv; assay type: ADME, organism-based; parameters: dose 1 mg/kg, route intravenous; settings: in vivo, read-out: Vdss
[5] = Cmax in Sprague-Dawley rat at 10 mg/kg, po; assay type: ADME, organism-based; parameters: dose 10 mg/kg, route oral; settings: in vivo
Summary of the method: (§3)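 Parallel design with six male rats: three given 5 mg/kg iv in EDPW (10% EtOH, 10% DMA, 30% PG, 50% water), three given 10 mg/kg orally in aqueous 0.5% CMC with 0.25% Tween 20. Carotid cannula blood sampled up to 24 h. Plasma levels by LC/MS/MS (LLOQ 1.00 ng/mL). Noncompartmental analysis.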

[6] = target: Xanthine dehydrogenase/oxidase (Homo sapiens, UniProt P47989); assay: Inhibition of xanthine oxidase by in vitro enzymatic assay in presence of xanthine
Summary of the method: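 Cell-free Amplex Red read-out: xanthine oxidase incubated in PBS with Amplex Red, HRP and cofactors; ROS production started by adding xanthine. Compound at rising concentrations from 1 nM to 100 μM, 20 min at 37 °C, then read on a plate reader. Background taken without enzyme or without agonist. Ki by Cheng-Prusoff, mean of at least three experiments run in triplicate.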

[7] = Tmax in Sprague-Dawley rat at 5 mg/kg, sc; assay type: ADME, organism-based; parameters: dose 5 mg/kg, route subcutaneous; settings: in vivo
[8] = Half life in Sprague-Dawley rat at 1 mg/kg, iv; assay type: ADME, organism-based; parameters: dose 1 mg/kg, route intravenous; settings: in vivo
[9] = Tmax in Sprague-Dawley rat at 1 mg/kg, iv; assay type: ADME, organism-based; parameters: dose 1 mg/kg, route intravenous; settings: in vivo
[10] = Tmax in Sprague-Dawley rat at 10 mg/kg, po; assay type: ADME, organism-based; parameters: dose 10 mg/kg, route oral; settings: in vivo
Summary of the method: (§4)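 Parallel design in male rats, three per group. Group 1: 5 mg/kg iv in EDPW (10% EtOH, 10% DMA, 30% PG, 50% water). Group 2: 10 mg/kg oral in aqueous 0.5% CMC with 0.25% Tween 20. Carotid cannula blood drawn up to 24 h. Plasma measured by LC/MS/MS (LLOQ 1.00 ng/mL), noncompartmental analysis.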

Rattus norvegicus = assay: Hepatic blood flow in Sprague-Dawley rat at 5 mg/kg, iv; assay type: ADME, organism-based, Liver; parameters: dose 5 mg/kg, route intravenous; settings: in vivo
[11] = Clearance in Sprague-Dawley rat at 1 mg/kg, iv; assay type: ADME, organism-based; parameters: dose 1 mg/kg, route intravenous; settings: in vivo
[12] = Cmax in Sprague-Dawley rat at 5 mg/kg, sc; assay type: ADME, organism-based; parameters: dose 5 mg/kg, route subcutaneous; settings: in vivo
[13] = AUC (infinity) in Sprague-Dawley rat at 5 mg/kg, sc; assay type: ADME, organism-based; parameters: time infinity, dose 5 mg/kg, route subcutaneous; settings: plasma
[14] = Bioavailability in Sprague-Dawley rat at 5 mg/kg, sc; assay type: ADME, organism-based; settings: in vivo
[15] = AUC (infinity) in Sprague-Dawley rat at 10 mg/kg, po; assay type: ADME, organism-based; parameters: time infinity, dose 10 mg/kg, route oral; settings: plasma; summary of the method: as §3
[16] = Oral bioavailability in Sprague-Dawley rat at 10 mg/kg; assay type: ADME, organism-based; settings: in vivo; summary of the method: as §4
[17] = AUC (infinity) in Sprague-Dawley rat at 1 mg/kg, iv; assay type: ADME, organism-based; parameters: time infinity, dose 1 mg/kg, route intravenous; settings: plasma
[18] = Half life in Sprague-Dawley rat at 5 mg/kg, sc; assay type: ADME, organism-based; parameters: dose 5 mg/kg, route subcutaneous; settings: in vivo
NADPH oxidase 2 = NADPH oxidase 2 (Homo sapiens, UniProt P04839); assay: Inhibition of human NOX2 overexpressed in […] cell membrane assessed as ROS production by cell free assay in presence of NADPH
Summary of the method: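 Nox2 source: membranes from human polymorphonuclear cells, sonicated and collected at the 17/40% sucrose interface. ROS read by Amplex Red/HRP in PBS after NADPH addition, with compound at 1 nM–100 μM for 20 min at 37 °C. Background taken without membranes or agonist. Ki via Cheng-Prusoff, mean of ≥3 experiments in triplicate.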

[19] = Cmax in Sprague-Dawley rat at 1 mg/kg, iv; assay type: ADME, organism-based; parameters: dose 1 mg/kg, route intravenous; settings: in vivo
[20] = Half life in Sprague-Dawley rat at 10 mg/kg, po; assay type: ADME, organism-based; parameters: dose 10 mg/kg, route oral; settings: in vivo; summary of the method: as §3
[21] = Volume of distribution at steady state in Sprague-Dawley rat at 5 mg/kg, iv; assay type: ADME, organism-based; parameters: dose 5 mg/kg, route intravenous; settings: in vivo, read-out: Vdss; summary of the method: as §4
[22] = Cmax in Sprague-Dawley rat at 5 mg/kg, iv; assay type: ADME, organism-based; parameters: dose 5 mg/kg, route intravenous; settings: in vivo; summary of the method: as §3
[23] = Clearance in Sprague-Dawley rat at 10 mg/kg, po; assay type: ADME, organism-based; parameters: dose 10 mg/kg, route oral; settings: in vivo; summary of the method: as §3
[24] = Half life in Sprague-Dawley rat at 5 mg/kg, iv; assay type: ADME, organism-based; parameters: dose 5 mg/kg, route intravenous; settings: in vivo; summary of the method: as §3
[25] = AUC (infinity) in Sprague-Dawley rat at 5 mg/kg, iv; assay type: ADME, organism-based; parameters: time infinity, dose 5 mg/kg, route intravenous; settings: plasma; summary of the method: as §3
[26] = Clearance in Sprague-Dawley rat at 5 mg/kg, iv; assay type: ADME, organism-based; parameters: dose 5 mg/kg, route intravenous; settings: in vivo; summary of the method: as §3
Cytochrome P450 2C8 = Cytochrome P450 2C8 (Homo sapiens, UniProt P10632); assay: Inhibition of human CYP2C8; assay type: ADME; summary of the method: as §1
Cytochrome P450 3A4 = Cytochrome P450 3A4 (Homo sapiens, UniProt P08684); assay: Inhibition of human CYP3A4; assay type: ADME; summary of the method: as §1
Cytochrome P450 3A4, sequence (P08684 whole entry): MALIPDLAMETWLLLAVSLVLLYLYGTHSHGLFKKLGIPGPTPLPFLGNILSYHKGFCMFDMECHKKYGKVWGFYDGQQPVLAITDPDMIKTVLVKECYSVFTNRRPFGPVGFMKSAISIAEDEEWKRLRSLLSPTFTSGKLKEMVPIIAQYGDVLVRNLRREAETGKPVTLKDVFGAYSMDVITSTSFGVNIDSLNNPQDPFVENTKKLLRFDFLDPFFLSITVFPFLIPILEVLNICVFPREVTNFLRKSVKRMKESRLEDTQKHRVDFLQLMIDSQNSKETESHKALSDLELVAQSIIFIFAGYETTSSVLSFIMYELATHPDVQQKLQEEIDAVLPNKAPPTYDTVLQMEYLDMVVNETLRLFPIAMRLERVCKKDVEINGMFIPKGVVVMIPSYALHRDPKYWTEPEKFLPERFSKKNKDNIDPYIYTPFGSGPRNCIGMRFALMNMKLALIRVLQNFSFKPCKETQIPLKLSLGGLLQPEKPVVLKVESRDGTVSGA

Cytochrome P450 2C19, sequence (P33261 whole entry): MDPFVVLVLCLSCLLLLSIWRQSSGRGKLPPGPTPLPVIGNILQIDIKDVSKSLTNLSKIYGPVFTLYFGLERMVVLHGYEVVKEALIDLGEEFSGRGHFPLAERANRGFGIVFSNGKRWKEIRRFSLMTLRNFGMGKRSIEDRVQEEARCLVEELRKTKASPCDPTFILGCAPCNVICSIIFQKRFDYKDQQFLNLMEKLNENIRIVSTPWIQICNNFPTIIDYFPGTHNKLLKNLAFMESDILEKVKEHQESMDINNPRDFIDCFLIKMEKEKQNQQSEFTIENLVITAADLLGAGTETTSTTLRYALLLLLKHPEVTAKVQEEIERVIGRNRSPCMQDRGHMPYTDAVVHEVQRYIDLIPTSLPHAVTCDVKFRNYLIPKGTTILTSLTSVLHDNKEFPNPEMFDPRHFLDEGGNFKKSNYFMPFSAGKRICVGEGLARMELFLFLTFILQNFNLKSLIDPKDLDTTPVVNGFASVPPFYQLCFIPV
Cytochrome P450 2C9, sequence (P11712 whole entry, canonical isoform): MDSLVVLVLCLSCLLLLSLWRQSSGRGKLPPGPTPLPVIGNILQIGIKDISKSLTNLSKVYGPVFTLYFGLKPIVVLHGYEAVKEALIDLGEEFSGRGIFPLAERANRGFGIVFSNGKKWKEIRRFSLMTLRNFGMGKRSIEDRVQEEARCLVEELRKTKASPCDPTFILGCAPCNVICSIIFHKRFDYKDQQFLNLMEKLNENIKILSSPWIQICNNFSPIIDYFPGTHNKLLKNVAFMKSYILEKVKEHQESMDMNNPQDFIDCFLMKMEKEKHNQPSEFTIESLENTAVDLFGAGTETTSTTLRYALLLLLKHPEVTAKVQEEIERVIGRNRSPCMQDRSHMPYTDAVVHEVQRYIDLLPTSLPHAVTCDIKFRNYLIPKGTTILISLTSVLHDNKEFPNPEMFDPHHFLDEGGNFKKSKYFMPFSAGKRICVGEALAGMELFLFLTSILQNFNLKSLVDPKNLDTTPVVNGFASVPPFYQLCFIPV
NADPH oxidase 2, sequence (P04839 whole entry): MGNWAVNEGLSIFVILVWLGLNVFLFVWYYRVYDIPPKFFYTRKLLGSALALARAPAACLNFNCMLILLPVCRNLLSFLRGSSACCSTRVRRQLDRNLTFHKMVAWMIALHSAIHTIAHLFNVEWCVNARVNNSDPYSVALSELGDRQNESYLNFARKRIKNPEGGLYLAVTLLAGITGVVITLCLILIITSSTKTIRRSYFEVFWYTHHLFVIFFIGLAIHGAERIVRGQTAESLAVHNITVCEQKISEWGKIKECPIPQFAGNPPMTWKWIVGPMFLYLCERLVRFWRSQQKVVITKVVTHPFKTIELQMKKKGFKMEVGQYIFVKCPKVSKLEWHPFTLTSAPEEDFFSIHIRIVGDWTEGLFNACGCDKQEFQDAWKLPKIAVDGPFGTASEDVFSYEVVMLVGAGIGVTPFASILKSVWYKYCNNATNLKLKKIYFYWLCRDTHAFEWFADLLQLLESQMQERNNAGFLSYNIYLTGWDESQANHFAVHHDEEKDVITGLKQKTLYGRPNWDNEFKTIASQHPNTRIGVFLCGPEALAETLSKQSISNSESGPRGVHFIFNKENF
Cytochrome P450 2C8, sequence (P10632 whole entry): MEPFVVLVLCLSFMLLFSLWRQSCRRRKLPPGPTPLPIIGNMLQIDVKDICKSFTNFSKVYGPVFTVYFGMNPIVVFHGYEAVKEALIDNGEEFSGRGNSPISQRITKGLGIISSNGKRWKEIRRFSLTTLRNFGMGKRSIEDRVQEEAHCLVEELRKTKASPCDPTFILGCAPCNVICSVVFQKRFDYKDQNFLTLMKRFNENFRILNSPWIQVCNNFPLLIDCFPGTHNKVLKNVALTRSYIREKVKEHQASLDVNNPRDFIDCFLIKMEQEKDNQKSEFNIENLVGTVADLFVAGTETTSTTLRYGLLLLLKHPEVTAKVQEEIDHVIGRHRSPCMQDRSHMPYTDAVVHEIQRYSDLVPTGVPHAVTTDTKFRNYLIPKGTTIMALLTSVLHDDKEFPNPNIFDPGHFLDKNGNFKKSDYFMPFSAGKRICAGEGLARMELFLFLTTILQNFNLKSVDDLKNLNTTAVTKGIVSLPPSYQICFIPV
Xanthine dehydrogenase/oxidase, sequence (P47989 whole entry): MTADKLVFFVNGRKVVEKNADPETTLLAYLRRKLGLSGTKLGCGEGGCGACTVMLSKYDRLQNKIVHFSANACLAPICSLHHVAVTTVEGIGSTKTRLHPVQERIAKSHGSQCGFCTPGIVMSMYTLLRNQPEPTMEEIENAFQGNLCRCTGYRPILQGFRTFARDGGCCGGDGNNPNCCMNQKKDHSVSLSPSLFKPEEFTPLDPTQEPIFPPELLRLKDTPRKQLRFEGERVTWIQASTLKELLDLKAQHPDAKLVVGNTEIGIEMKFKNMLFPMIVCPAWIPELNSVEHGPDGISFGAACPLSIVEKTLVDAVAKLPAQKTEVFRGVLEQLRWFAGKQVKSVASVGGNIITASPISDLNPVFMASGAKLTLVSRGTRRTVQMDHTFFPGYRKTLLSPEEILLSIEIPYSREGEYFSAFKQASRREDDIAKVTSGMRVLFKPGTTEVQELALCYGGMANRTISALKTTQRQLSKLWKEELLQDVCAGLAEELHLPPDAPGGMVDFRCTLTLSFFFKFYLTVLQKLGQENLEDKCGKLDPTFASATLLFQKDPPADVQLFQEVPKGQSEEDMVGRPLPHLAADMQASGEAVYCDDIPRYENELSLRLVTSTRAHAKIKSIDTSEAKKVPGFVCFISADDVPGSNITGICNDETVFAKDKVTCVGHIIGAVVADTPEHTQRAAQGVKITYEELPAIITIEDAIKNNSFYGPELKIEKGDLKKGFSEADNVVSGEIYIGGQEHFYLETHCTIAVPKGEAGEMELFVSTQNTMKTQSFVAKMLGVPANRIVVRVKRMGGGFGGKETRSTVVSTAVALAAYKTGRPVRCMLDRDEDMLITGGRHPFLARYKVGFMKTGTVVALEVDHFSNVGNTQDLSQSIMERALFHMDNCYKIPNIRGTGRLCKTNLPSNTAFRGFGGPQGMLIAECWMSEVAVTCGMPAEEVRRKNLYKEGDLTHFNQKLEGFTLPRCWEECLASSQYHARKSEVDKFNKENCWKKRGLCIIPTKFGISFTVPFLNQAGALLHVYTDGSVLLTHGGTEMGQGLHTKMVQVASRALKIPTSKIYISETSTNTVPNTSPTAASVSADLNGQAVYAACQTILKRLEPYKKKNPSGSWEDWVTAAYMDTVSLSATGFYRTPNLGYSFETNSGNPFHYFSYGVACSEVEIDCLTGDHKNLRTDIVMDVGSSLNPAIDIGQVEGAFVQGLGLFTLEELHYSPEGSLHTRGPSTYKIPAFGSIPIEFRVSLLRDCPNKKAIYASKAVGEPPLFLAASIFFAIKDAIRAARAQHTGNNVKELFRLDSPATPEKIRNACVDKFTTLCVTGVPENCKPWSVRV

Compound	pIC50 (Cytochrome P450 2C9)	pIC50 (Cytochrome P450 2C19)	microsomal CLint at 0.5 µM [1]	microsomal CLint at 0.5 µM [2]	Papp at 2 h, 10 µM [3]	pKi (NADPH oxidase 4)	Cmax [5]	Tmax [10]	AUC(0-inf) [15]	bioavailability [16]	half-life [20]	also measured
COCCCn1c(CN(C)Cc2ccccc2)c2c(=O)n(-c3ccc(F)cc3Cl)[nH]c2cc1=O	6.05	4.89	96.4 µL/min/mg	248 µL/min/mg	39.9 ×10⁻⁶ cm/s	6.78						
Cc1c2c(=O)n(-c3ccccc3)[nH]c2cc(=O)n1Cc1cccnc1				97.1 µL/min/mg	79.2 ×10⁻⁶ cm/s	6.43	575 ng/mL	15 min	417 ng·h/mL	22%	72 min	Vd [4]: 2.36 L/kg; pKi [6]: < 4.52; Tmax [7]: 30 min; half-life [8]: 24 min; Tmax [9]: 4.8 min; QH (Rattus norvegicus): 55 mL/min/kg; clearance [11]: 85.2 mL/min/kg; Cmax [12]: 678 ng/mL; AUC(0-inf) [13]: 815 ng·h/mL; bioavailability [14]: 87%; AUC(0-inf) [17]: 196 ng·h/mL; half-life [18]: 42 min; pKi (NADPH oxidase 2): 5.33; Cmax [19]: 271 ng/mL
O=c1c2c(COCc3ccccc3)n(Cc3cnccn3)c(=O)cc2[nH]n1-c1ccccc1Cl			32.4 µL/min/mg	49.5 µL/min/mg	78.6 ×10⁻⁶ cm/s	7.02	6080 ng/mL	15 min	8930 ng·h/mL	29%	143 min	Vd [21]: 0.35 L/kg; Cmax [22]: 36800 ng/mL; CL/F [23]: 20 mL/min/kg; half-life [24]: 188 min; AUC(0-inf) [25]: 15400 ng·h/mL; clearance [26]: 5.5 mL/min/kg
CN(Cc1c2c(=O)n(-c3ccccc3Cl)[nH]c2cc(=O)n1Cc1ccncc1)c1ccccc1	5.39	5.19	76.3 µL/min/mg	78 µL/min/mg	4.6 ×10⁻⁶ cm/s	6.82						pIC50 (Cytochrome P450 2C8): 5.44; pIC50 (Cytochrome P450 3A4): 5.96
